The values that follow come from ChEMBL document CHEMBL1135421, “2-(Anilinomethyl)imidazolines as alpha1 adrenergic receptor agonists: the discovery of alpha1a subtype selective 2'-alkylsulfonyl-substituted analogues” (J Med Chem, 2002).

Values joined by “and” are separate entries in the source; they are usually repeats but may differ in a detail not shown here. Equal values may be shown once.

Test [1] concerns the target T1, Alpha-2A adrenergic receptor (Homo sapiens, UniProt P08913).
T1 sequence (P08913 whole entry): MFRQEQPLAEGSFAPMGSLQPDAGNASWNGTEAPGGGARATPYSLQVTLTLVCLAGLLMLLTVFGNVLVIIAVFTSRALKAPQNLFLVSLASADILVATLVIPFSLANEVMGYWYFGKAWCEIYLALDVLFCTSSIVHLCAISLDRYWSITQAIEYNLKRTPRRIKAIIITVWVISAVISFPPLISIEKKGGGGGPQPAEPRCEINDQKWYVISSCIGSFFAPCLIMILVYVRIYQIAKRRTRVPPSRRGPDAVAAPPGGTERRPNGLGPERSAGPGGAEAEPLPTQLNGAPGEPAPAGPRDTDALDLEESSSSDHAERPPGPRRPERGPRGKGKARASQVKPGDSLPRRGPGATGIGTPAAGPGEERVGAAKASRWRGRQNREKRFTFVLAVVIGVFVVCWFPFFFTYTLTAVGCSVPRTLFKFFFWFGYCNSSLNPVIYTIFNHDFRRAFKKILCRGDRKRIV
The test can be described thus: Agonist potency at Alpha-2A stably expressed in CHO cells. The test is classed as functional, cell-based.

Test [2] has as its target T2, Alpha-1D adrenergic receptor (Homo sapiens, UniProt P25100).
T2 sequence (P25100 whole entry): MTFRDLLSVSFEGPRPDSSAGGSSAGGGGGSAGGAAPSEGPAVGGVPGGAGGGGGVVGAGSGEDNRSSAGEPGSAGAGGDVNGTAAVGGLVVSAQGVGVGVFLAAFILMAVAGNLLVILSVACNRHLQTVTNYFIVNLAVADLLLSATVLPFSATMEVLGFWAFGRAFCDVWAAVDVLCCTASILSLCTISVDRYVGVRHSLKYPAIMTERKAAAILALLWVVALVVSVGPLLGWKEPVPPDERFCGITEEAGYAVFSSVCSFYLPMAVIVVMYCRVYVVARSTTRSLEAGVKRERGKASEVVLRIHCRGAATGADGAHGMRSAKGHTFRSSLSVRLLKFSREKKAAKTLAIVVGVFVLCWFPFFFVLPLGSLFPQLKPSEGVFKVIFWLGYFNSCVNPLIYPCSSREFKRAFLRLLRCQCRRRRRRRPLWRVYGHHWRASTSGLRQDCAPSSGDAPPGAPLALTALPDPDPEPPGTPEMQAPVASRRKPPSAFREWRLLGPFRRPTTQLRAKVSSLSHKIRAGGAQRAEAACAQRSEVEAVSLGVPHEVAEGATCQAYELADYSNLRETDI
The test can be described thus: Agonist potency at Alpha-1D adrenergic receptor assayed in rat-1 fibroblasts expressing human alpha1d. Type of test: functional. An outline of the steps:
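Human α1a, α1b or α1d receptors expressed in Rat-1 fibroblasts (DMEM, 10% heat-inactivated FBS, 0.6 mg/mL G418). Cells were plated at 6000/well and grown 48 h at 37 °C. They were loaded 2 h at 37 °C with Calcium Green (4 μM), pluronic acid 0.2% and probenecid 2.5 mM in HEPES buffer pH 7.4, then read by FLIPR at room temperature: 10 s baseline, 50 s after compound. 11-point curves were expressed as % of the 40 μM phenylephrine response; top concentration typically 5 μM.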

Test [3] concerns the target T3, Alpha-1B adrenergic receptor (Homo sapiens) (UniProt P35368).
T3 sequence (whole entry): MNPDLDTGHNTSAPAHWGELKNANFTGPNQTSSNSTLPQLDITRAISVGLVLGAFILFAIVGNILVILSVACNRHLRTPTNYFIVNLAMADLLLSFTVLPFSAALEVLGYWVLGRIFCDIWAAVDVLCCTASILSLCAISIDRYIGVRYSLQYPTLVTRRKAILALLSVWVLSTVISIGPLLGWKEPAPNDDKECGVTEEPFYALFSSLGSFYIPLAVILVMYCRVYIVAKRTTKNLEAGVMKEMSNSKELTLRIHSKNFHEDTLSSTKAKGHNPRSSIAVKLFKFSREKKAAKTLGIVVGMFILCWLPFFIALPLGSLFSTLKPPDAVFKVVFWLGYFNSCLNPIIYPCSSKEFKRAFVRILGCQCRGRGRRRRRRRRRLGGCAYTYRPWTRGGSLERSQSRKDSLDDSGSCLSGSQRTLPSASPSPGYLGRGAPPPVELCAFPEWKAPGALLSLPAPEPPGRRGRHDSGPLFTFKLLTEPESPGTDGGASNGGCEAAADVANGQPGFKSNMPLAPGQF
Nature of the test: Efficacy as % of the maximal effect observed for nonselective agonist phenylephrine in rat-1 fibroblasts expressing human Alpha-1B adrenergic receptor. The test is classed as functional. An outline of the steps:
(§1)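 Rat-1 fibroblasts expressing human α1a/α1b/α1d, grown in DMEM with 10% heat-inactivated FBS and 0.6 mg/mL G418, plated 6000 cells/well and cultured 48 h at 37 °C. Loaded 2 h at 37 °C with Calcium Green (4 μM), 0.2% pluronic acid and 2.5 mM probenecid in HEPES buffer pH 7.4. FLIPR read at room temperature: 10 s baseline, then 50 s after compound. 11-point curves as % of 40 μM phenylephrine response, top concentration typically 5 μM.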

The target of test [4] is T4, Alpha-1D adrenergic receptor (Homo sapiens) (UniProt P25100).
T4 sequence (whole entry): T2 sequence (P25100 whole entry)
The test can be described thus: Efficacy as percent maximal effect observed for nonselective agonist phenylephrine in rat-1 fibroblasts expressing human Alpha-1D adrenergic receptor. Type of test: functional. An outline of the steps: as §1

For test [5], the target named is T5, Alpha-2C adrenergic receptor (Homo sapiens, UniProt P18825).
T5 sequence (P18825 whole entry): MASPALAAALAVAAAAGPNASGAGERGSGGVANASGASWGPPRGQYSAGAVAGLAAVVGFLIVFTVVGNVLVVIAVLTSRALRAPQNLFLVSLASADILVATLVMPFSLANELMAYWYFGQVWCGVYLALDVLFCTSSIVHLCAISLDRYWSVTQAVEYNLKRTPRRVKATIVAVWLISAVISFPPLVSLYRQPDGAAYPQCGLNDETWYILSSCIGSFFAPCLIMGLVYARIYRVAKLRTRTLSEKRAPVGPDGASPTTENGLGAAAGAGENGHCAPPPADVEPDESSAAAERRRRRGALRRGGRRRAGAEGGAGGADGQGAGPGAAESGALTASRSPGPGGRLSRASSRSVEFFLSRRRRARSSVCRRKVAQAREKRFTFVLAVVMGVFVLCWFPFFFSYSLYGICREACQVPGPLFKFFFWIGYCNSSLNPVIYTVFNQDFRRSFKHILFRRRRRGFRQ
Nature of the test: Agonist potency at Alpha-2C adrenergic receptor expressed in CHO cells. Type of test: functional, cell-based.

Test [6] deals with T1, Alpha-2A adrenergic receptor. Nature of the test: Agonist potency at Alpha-2A adrenergic receptor expressed in CHO cells. The test is classed as functional, cell-based.

Take `CS(=O)(=O)c1ccccc1NCC1=NCCN1`: the EC50 in test [1] was greater than 10000 nM; in test [2], greater than 100000 nM.

Compound `CS(=O)(=O)c1cc(Cl)ccc1NCC1=NCCN1` gave an EC50 in test [1] greater than 10000 nM.

Compound `Cc1ccc(S(C)(=O)=O)c(NCC2=NCCN2)c1` had an EC50 in test [1] greater than 10000 nM. Besides, the Max in test [3] amounted to 91%.

In test [4], `CSc1ccccc1NCC1=NCCN1` had a Max of 55%. Also, the 50% effective concentration (EC50) in test [5] is 5.62 nM.

Consider `CS(=O)(=O)c1c(F)cccc1NCC1=NCCN1`, for which the EC50 in test [5] was 501 nM; in test [6] it was greater than 10000 nM.

For `CCS(=O)(=O)c1ccccc1NCC1=NCCN1`, the EC50 in test [5] was 5010 nM; in test [6] it was greater than 10000 nM.

In the case of `C[S+]([O-])c1ccccc1NCC1=NCCN1` (stereo unspecified), the EC50 in test [2] is greater than 100000 nM; in test [5] it was greater than 10000 nM; in test [6], greater than 10000 nM.

Turning to `CS(=O)(=O)c1cc(F)ccc1NCC1=NCCN1`, the EC50 in test [5] and in test [6] was greater than 10000 nM in each case.

Regarding `CSc1ccc(F)cc1NCC1=NCCN1`, in test [1], the EC50 is 25.1 nM. Also, the Max in test [4] worked out at 107%; in test [3], 92%.

For `CSc1ccc(Cl)cc1NCC1=NCCN1`, in test [1], the EC50 is 6.31 nM. The Max in test [4] was 106%; in test [3], 103%.

`CSc1c(F)cccc1NCC1=NCCN1`: the figures for the Max in test [4] and in test [3] were 59% and 48%, respectively. The EC50 in test [5] is 15.8 nM; in test [6], 100 nM.

As for `CSc1ccc(C)cc1NCC1=NCCN1`, a half-maximal effect in test [1] (EC50) was put at 25.1 nM. For the same compound, the Max in test [4] came out at 107%; in test [3], 96%.

In test [1], `CS(=O)(=O)c1cccc(F)c1NCC1=NCCN1` had an EC50 greater than 10000 nM.

In the case of `CS(=O)(=O)c1ccc(F)cc1NCC1=NCCN1`, the EC50 in test [1] was greater than 10000 nM.

Take `CS(=O)(=O)c1ccc(Cl)cc1NCC1=NCCN1`: the EC50 in test [1] is greater than 10000 nM. The compound also displayed a Max in test [3] of 103%.

As for `CC(C)Sc1ccccc1NCC1=NCCN1`, in test [3], the Max worked out at 29%. Besides, the EC50 is 28.2 nM in test [5] and 417 nM in test [6].

Turning to `CSc1cc(F)ccc1NCC1=NCCN1`, in test [1], the EC50 is 316 nM. Besides, the Max in test [4] worked out at 75%; in test [3], 78%.

On to `CS(=O)(=O)c1ccc(C(F)(F)F)cc1NCC1=NCCN1`, for which, in test [1], the EC50 is greater than 10000 nM.

For the compound `CSc1ccc(C(F)(F)F)cc1NCC1=NCCN1`, in test [1], the concentration giving a half-maximal response (EC50) was greater than 10000 nM. Besides, the Max was determined as 58% in test [4] and 114% in test [3].

For the compound `CC(C)S(=O)(=O)c1ccccc1NCC1=NCCN1`, the EC50 in test [5] and in test [6] was greater than 10000 nM each time.

Take `COc1ccc(SC)c(NCC2=NCCN2)c1`: the EC50 in test [1] is 447 nM and 200 nM. Moreover, the values for the Max in test [4] and in test [3] were 91% and 92%, respectively.

`CCSc1ccccc1NCC1=NCCN1`: the Max in test [4] amounted to 34%; in test [3] it was 82%. The EC50 in test [6] is 251 nM.
